In ChEMBL document CHEMBL1124354, “Potential antiatherosclerotic agents. 6. Hypocholesterolemic trisubstituted urea analogues” (J Med Chem, 1989):

Key:
[1] = target: T1, Sterol O-acyltransferase 1 (Rattus norvegicus) (UniProt O70536); assay: In vitro percentage inhibition against Acyl coenzyme A:cholesterol acyltransferase derived from rat adrenals; parameters: concentration or dose not given beside the values; details: concentration not given here
T1 sequence (whole entry): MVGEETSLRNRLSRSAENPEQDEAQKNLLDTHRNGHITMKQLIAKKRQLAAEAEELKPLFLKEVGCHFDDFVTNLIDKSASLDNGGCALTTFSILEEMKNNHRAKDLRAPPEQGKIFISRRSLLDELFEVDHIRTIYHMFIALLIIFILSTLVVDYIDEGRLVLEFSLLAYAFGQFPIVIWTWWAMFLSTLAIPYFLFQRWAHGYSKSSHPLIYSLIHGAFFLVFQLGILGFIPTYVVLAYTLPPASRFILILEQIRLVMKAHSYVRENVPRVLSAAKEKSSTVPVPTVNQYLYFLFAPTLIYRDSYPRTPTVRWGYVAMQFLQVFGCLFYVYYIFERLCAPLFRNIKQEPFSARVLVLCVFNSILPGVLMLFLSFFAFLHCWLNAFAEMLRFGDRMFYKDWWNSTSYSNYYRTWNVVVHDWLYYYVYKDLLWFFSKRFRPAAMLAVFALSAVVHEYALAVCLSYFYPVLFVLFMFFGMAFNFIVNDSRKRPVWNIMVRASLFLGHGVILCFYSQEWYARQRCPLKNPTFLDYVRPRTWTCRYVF
Summary of the method: (§1)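 Rat adrenal 1000g supernatant (microsomal ACAT) in 0.2 M KH2PO4 pH 7.4 with BSA; test compound at final 5.2 µg/mL, preincubated 37 °C 10 min; [14C]oleoyl-CoA (0.4 µCi) added, 37 °C 30 min. Cholesteryl ester separated by TLC, scintillation counted; mean percent inhibition against compound-free control.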

[2] = target: T2, Sterol O-acyltransferase 1 (Rattus norvegicus, UniProt O70536); assay: In vitro inhibitory concentration against Acyl coenzyme A:cholesterol acyltransferase derived from rat adrenals
T2 sequence (O70536 whole entry): T1 sequence (whole entry)
Summary of the method: (§2)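 Rat adrenal homogenate in 0.2 M KH2PO4 buffer pH 7.4, 1000g supernatant (microsomal fraction) as enzyme; preincubated with BSA and test compound at graded concentrations, 37 °C 10 min, then [14C]oleoyl-CoA 0.4 µCi, 37 °C 30 min. Lipids extracted, cholesteryl ester isolated by TLC and counted. Triplicate tubes per concentration; IC50 by linear regression of means.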

[3] = target: T1, Sterol O-acyltransferase 1 (Rattus norvegicus); assay: Liver hypolipidemic activity in rats; assay type: functional
Summary of the method: (§3)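 Male CD-1 Sprague-Dawley rats, 140–150 g, fed 1% cholesterol/0.5% cholic acid diet with compound admixed at 0.01% (about 10 mg/kg/day) for 7 days. Serum and liver cholesterol measured by Technicon autoanalyzer methods; expressed as percent of control.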

[4] = target: T1, Sterol O-acyltransferase 1 (Rattus norvegicus); assay: Serum hypolipidemic activity in rats; assay type: functional; summary of the method: as §3
[5] = target: T1, Sterol O-acyltransferase 1 (Rattus norvegicus); assay: (§4) In vitro percentage inhibition against acyl coenzyme A:cholesterol acyltransferase derived from rat adrenals; parameters: concentration or dose not given beside the values; details: concentration not given here; summary of the method: as §1
[6] = target: T2, Sterol O-acyltransferase 1; assay: In vitro inhibitory concentration against acyl coenzyme A:cholesterol acyltransferase derived from rat adrenals; summary of the method: as §2
[7] = target: T1, Sterol O-acyltransferase 1 (Rattus norvegicus); assay: In vitro percentage inhibition against ACAT derived from rat adrenals; details: concentration not given here; summary of the method: as §1
[8] = target: T2, Sterol O-acyltransferase 1; assay: In vitro inhibitory concentration against ACAT derived from rat adrenals; summary of the method: as §2
[9] = target: T1, Sterol O-acyltransferase 1 (Rattus norvegicus); assay: In vitro percentage inhibition againstAcyl coenzyme A:cholesterol acyltransferase derived from rat adrenals; details: concentration not given here; summary of the method: as §1
[10] = target: T1, Sterol O-acyltransferase 1 (Rattus norvegicus); assay: as §4; details: concentration not given here
Summary of the method: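 Rat adrenals homogenized in 0.2 M KH2PO4 (pH 7.4), spun at 1000g for 15 min at 5 °C; supernatant used as enzyme. Preincubated with BSA and test compound (final 5.2 µg/mL) at 37 °C for 10 min, then [14C]oleoyl-CoA (0.4 µCi) added for 30 min at 37 °C. Cholesteryl ester isolated by TLC and counted. Mean percent inhibition versus control without compound.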

Row | inhibition [1] [%] | LS [3] [%] | SS [4] [%] | IC50 [6] [µM] | SMILES | also measured
1 | 86 | – | – | – | O=C(Nc1cc(Cl)cc(Cl)c1)N(Cc1ccccc1)Cc1ccccc1 | IC50 [2]: 3.97 µM
2 | 94 | 97 | 84 | – | Cc1ccc(NC(=O)N(Cc2ccccc2)Cc2ccccc2)cc1Cl | IC50 [2]: 18.9 µM
3 | 63 | 26 | 53 | – | Cc1cc(Cl)ccc1NC(=O)N(Cc1ccccc1)Cc1ccccc1 | IC50 [2]: 3.37 µM
4 | – | 93 | 87 | 4.08 | CCCCN(CCCC)C(=O)Nc1cccc(Cl)c1C | inhibition [5]: 80%
5 | 71 | 66 | 97 | – | Cc1ccc(Cl)cc1NC(=O)N(Cc1ccccc1)Cc1ccccc1 | –
6 | 94 | – | – | – | O=C(Nc1cccc(C(F)(F)F)c1)N(Cc1ccccc1)Cc1ccccc1 | IC50 [2]: 2.89 µM
7 | 64 | 66 | 71 | – | CCCCCCCCCCN(CCCCCCCCCC)C(=O)Nc1ccc(C)cc1C | IC50 [2]: 0.63 µM
8 | – | 73 | 66 | 6.75 | CC(C)(C)CCN(Cc1cccs1)C(=O)Nc1ccc(F)cc1F | –
9 | – | 107 | 99 | – | CCCCN(C(=O)Nc1ccc(C)cc1C)c1ccccc1 | inhibition [7]: 70%; IC50 [8]: 21.4 µM
10 | – | 49 | 82 | – | CCCCCN(CCCCC)C(=O)Nc1ccc(C)cc1C | inhibition [7]: 90%; IC50 [8]: 0.952 µM
11 | 82 | 57 | 66 | – | O=C(Nc1ccc(Cl)cc1C(F)(F)F)N(Cc1ccccc1)Cc1ccccc1 | –
12 | 84 | – | – | – | Cc1c(Cl)cccc1NC(=O)N(Cc1ccccc1)Cc1ccccc1 | IC50 [2]: 8.39 µM
13 | 50 | 96 | 92 | – | O=C(NCc1ccccc1)Nc1ccccc1Cl | –
14 | – | – | – | 9.63 | CCOc1ccc(NC(=O)N(Cc2ccccc2)Cc2ccccc2)cc1 | inhibition [5]: 96%
15 | – | – | – | 10.5 | CCCCN(CCCC)C(=O)Nc1ccc(Cl)c(C(F)(F)F)c1 | inhibition [5]: 87%
16 | – | – | – | 7.75 | O=C(Nc1cccc(Cl)c1)N(Cc1ccccc1)Cc1ccccc1 | inhibition [5]: 94%
17 | – | 78 | 81 | 9.84 | CCCCN(CCCC)C(=O)Nc1ccc(C)cc1C | inhibition [5]: 81%
18 | 75 | 91 | 100 | – | CCCCN(CCCC)C(=O)Nc1cccc(C(F)(F)F)c1 | –
19 | 26 | 120 | 86 | – | CCCCCCCCCCCCN(CCCCCCCCCCCC)C(=O)Nc1ccc(C)cc1C | –

Row | inhibition [1] [%] | LS [3] [%] | SS [4] [%] | IC50 [6] [µM] | SMILES | also measured
20 | 86 | 106 | 80 | – | Cc1ccc(NC(=O)N(CCCCC2CCCCC2)CCCCC2CCCCC2)c(C)c1 | –
21 | – | 28 | 56 | – | CCCCCCCN(Cc1cccs1)C(=O)Nc1cc(Cl)c(Cl)cc1Cl | IC50 [2]: 0.484 µM
22 | – | – | – | – | O=C(Nc1ccc([N+](=O)[O-])cc1)N(Cc1ccccc1)Cc1ccccc1 | inhibition [9]: 52%
23 | 85 | 51 | 65 | – | Cc1cccc(NC(=O)N(Cc2ccccc2)Cc2ccccc2)c1C | –
24 | 91 | 15 | 65 | – | CCCCCCCN(CCCCCCC)C(=O)Nc1ccc(C)cc1C | IC50 [2]: 0.721 µM
25 | 10 | 85 | 100 | – | Cc1ccc(NC(=O)Nc2ccc(C)cc2C)c(C)c1 | –
26 | – | 62 | 72 | – | CCCCN(Cc1ccccc1)C(=O)Nc1ccc(Cl)cc1C | IC50 [2]: 7.65 µM
27 | 68 | 76 | 165 | – | O=C(Nc1ccccc1C(F)(F)F)N(Cc1ccccc1)Cc1ccccc1 | –
28 | 96 | 34 | 37 | – | CCCCCCCN(Cc1ccco1)C(=O)Nc1c(Cl)cc(Cl)cc1Cl | IC50 [2]: 0.407 µM
29 | -7 | 121 | 107 | – | CCCCCCCCCCCCCCN(CCCCCCCCCCCCCC)C(=O)Nc1ccc(C)cc1C | –
30 | – | 89 | 66 | 3.23 | O=C(Nc1ccc(Oc2ccccc2)cc1)N(Cc1ccccc1)Cc1ccccc1 | inhibition [5]: 94%
31 | 78 | 107 | 106 | – | CCCCN(Cc1ccccc1)C(=O)Nc1ccc(C)cc1 | inhibition [5]: 14%
32 | 88 | 44 | 83 | – | COc1ccc(C)cc1NC(=O)N(Cc1ccccc1)Cc1ccccc1 | –
33 | – | 56 | 58 | 0.977 | CC(C)(C)CCN(Cc1cccs1)C(=O)Nc1c(Cl)cc(Cl)cc1Cl | –
34 | 33 | 93 | 73 | – | C#CCN(CC#C)C(=O)Nc1ccc(C)cc1C | –
35 | – | 25 | 54 | – | CCCCCCCN(Cc1cccs1)C(=O)Nc1cc(C)c(C)cc1C | IC50 [8]: 1.45 µM
36 | – | 76 | 100 | 3.55 | CCCCN(CCCC)C(=O)Nc1cc(C)cc(C)c1 | inhibition [5]: 84%
37 | 72 | 60 | 97 | – | Cc1ccc(NC(=O)N(Cc2ccccc2)Cc2ccccc2)cc1C | –
38 | 95 | 36 | 59 | – | CCCCCCN(CCCCCC)C(=O)Nc1ccc(C)cc1C | IC50 [2]: 0.331 µM

Row | inhibition [1] [%] | LS [3] [%] | SS [4] [%] | IC50 [6] [µM] | SMILES | also measured
39 | 81 | 84 | 110 | – | CCCCN(CC(c1ccc(Cl)cc1)c1ccc(Cl)cc1)C(=O)Nc1ccc(C)cc1C | –
40 | – | 86 | 92 | 5.77 | O=C(Nc1cccc(Br)c1)N(Cc1ccccc1)Cc1ccccc1 | inhibition [5]: 92%
41 | – | 65 | 66 | 4.7 | Cc1ccc(NC(=O)N(CCC(C)C)CCC(C)C)c(C)c1 | inhibition [5]: 89%
42 | 51 | 100 | 64 | – | CCCCN(CCCC)C(=O)Nc1cccc(C(C)=O)c1 | –
43 | – | 98 | 110 | 6.43 | CCCCN(CCCC)C(=O)Nc1ccc(C)c(Cl)c1 | inhibition [5]: 91%
44 | – | 100 | 63 | 9.13 | CCCCc1ccc(NC(=O)N(CCCC)CCCC)cc1 | inhibition [5]: 94%
45 | 89 | 22 | 47 | – | CCCCCCCCN(CCCCCCCC)C(=O)Nc1ccc(C)cc1C | –
46 | 37 | 28 | 32 | – | Cc1cc(C)c(NC(=O)N(Cc2ccccc2)Cc2ccccc2)c(C)c1 | IC50 [2]: 3.74 µM
47 | – | – | – | 4.76 | CCCCN(CCCC)C(=O)Nc1cccc(C)c1 | inhibition [5]: 78%
48 | – | – | – | – | CCCCN(CCCC)C(=O)Nc1ccc(OCC)cc1 | inhibition [10]: 79%
49 | 91 | 87 | 62 | – | CCCCc1ccc(NC(=O)N(Cc2ccccc2)Cc2ccccc2)cc1 | –
50 | 90 | 31 | 52 | – | Cc1ccc(NC(=O)N(Cc2ccccc2)Cc2ccccc2)c(C)c1 | –
51 | -6 | 123 | 106 | – | CCCCCCCCCCCCCCCCCCN(CCCCCCCCCCCCCCCCCC)C(=O)Nc1ccc(C)cc1C | –
52 | – | 64 | 62 | 6.77 | Cc1c(Cl)cccc1NC(=O)N(CCC(C)(C)C)Cc1cccs1 | –
53 | – | 46 | 64 | 5.67 | CCCCN(Cc1ccc2c(c1)OCO2)C(=O)Nc1ccc(C)cc1C | inhibition [5]: 88%
54 | – | 108 | 83 | 11.4 | CCCCN(CCCC)C(=O)Nc1ccc(F)c(Cl)c1 | inhibition [5]: 91%
55 | 69 | 20 | 47 | – | Cc1cc(C)c(NC(=O)N(Cc2ccccc2)Cc2ccccc2)cc1C | IC50 [2]: 0.446 µM
56 | 90 | 70 | 71 | – | Cc1ccc(NC(=O)N(CCC(C)CC(C)(C)C)CCC(C)CC(C)(C)C)c(C)c1 (stereo unspecified) | –

Row | SMILES | inhibition [1] [%] | LS [3] [%] | SS [4] [%] | IC50 [6] [µM] | also measured
57 | CCCCN(CCCC)C(=O)Nc1cc(Cl)cc(Cl)c1 | – | 93 | 76 | 4.38 | inhibition [5]: 79%
58 | CCCCN(CCCC)C(=O)Nc1cccc(Cl)c1 | – | 100 | 105 | 9.65 | inhibition [5]: 88%
